Experiment [1] concerns A549. Nature of the experiment: Antiproliferative activity against human A549 cells after 3 days by sulforhodamine B assay. It counts as functional. The conditions noted are these: A549, 72 h, read-out: ED50 (the source's name). The method, boiled down: (§1)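 Cells were seeded from freshly trypsinized suspensions at 1500–7500 cells/well and dosed from DMSO-diluted stock. After 3 days of culture, attached cells were fixed with cold 50% TCA and stained with 0.4% SRB. Bound dye was solubilized and absorbance read at 562 nm. ED50 is the concentration giving 50% growth reduction versus untreated cells, averaged from at least three independent determinations. Cells were grown in RPMI-1640 with 25 mM HEPES, 10% FBS and kanamycin.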

Experiment [2] concerns PC-3. Nature of the experiment: Antiproliferative activity against human PC3 cells after 3 days by sulforhodamine B assay. It counts as functional. The conditions noted are these: for EC50: PC-3, 72 h, read-out: ED50 (the source's name). The method in brief:
as §1
For orientation: In SRB staining, fixed cells bind dye roughly in proportion to their protein.

Experiment [3] has as its system KB. The experiment can be described thus: Antiproliferative activity against human KB cells after 3 days by sulforhodamine B assay. It counts as functional. The conditions noted are these: 72 h, read-out: ED50 (the source's name). The method in brief: as §1
The test system of experiment [4] is MCF7. The experiment can be described thus: Antiproliferative activity against human MCF7 cells after 3 days by sulforhodamine B assay. It counts as functional. The conditions noted are these: MCF7, 72 h, read-out: ED50 (the source's name).
A short description of experiment [5]: Antiproliferative activity against human KBVIN cells expressing P-glycoprotein after 3 days by sulforhodamine B assay. It counts as functional. The following applies: 72 h, read-out: ED50 (the source's name). The method in brief: as §1
The test system of experiment [6] is 1A9. Nature of the experiment: Antiproliferative activity against human 1A9 cells after 3 days by sulforhodamine B assay. It counts as functional. The conditions noted are these: 1A9, 72 h, read-out: ED50 (the source's name). The method, boiled down: as §1
Experiment [7] relates to HCT-8. The experiment can be described thus: Antiproliferative activity against human HCT8 cells after 3 days by sulforhodamine B assay. It counts as functional. The following applies: HCT-8, 72 h, read-out: ED50 (the source's name). The method in brief: as §1
For experiment [8], the system named is HepG2. The experiment can be described thus: Antiproliferative activity against human HepG2 cells after 3 days by sulforhodamine B assay. It counts as functional. The conditions noted are these: for EC50: HepG2, 72 h, read-out: ED50 (the source's name). The method in brief:
as §1

Experiment [9] is described as follows: Effect on KNSL1 mRNA expression in human CL1-5 cells at 0.05 ug/ml after 24 hrs by RT-PCR relative to DMSO control. It counts as functional.
A short description of experiment [10]: Upregulation of MAD2L1 transcript in human CL1-5 cells at 0.05 ug/ml after 24 hrs by semi-quantitative RT-PCR. It counts as functional, cell-based. The method, boiled down:
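CL1-5 cells were seeded at 2.5×10^5 per 60 mm dish and grown 48 h in RPMI with 10% FBS at 37 °C in 5% CO2. Cells then received DMSO or 0.05 μg/mL compound for 24 h. Total RNA was extracted with TRIzol and MAD2L1 was amplified by RT-PCR, with Gβ-like as the control transcript, and bands were compared on gel.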

Experiment [11] is described as follows: Antiproliferative activity against human CL1-5 cells. It counts as functional. The following applies: read-out: ED50 (the source's name).
Experiment [12] can be described thus: Effect on dynein1 mRNA expression in human CL1-5 cells at 0.05 ug/ml after 24 hrs by RT-PCR relative to DMSO control. It counts as functional.
A short description of experiment [13]: Effect on NEK2A mRNA expression in human CL1-5 cells at 0.05 ug/ml after 24 hrs by Affymetrix GeneChip microarray relative to DMSO control.
The nature of experiment [14]: Effect on cyclinB mRNA expression in human CL1-5 cells at 0.05 ug/ml after 24 hrs by RT-PCR relative to DMSO control. It counts as functional.
The nature of experiment [15]: Effect on MAD1 mRNA expression in human CL1-5 cells at 0.05 ug/ml after 24 hrs by RT-PCR relative to DMSO control. It counts as functional.
A short description of experiment [16]: Effect on MAD2 mRNA expression in human CL1-5 cells at 0.05 ug/ml after 24 hrs by RT-PCR relative to DMSO control. It counts as functional.
A short description of experiment [17]: Effect on Aurora B mRNA expression in human CL1-5 cells at 0.05 ug/ml after 24 hrs by Affymetrix GeneChip microarray relative to DMSO control.
Experiment [18] is described as follows: Effect on separase mRNA expression in human CL1-5 cells at 0.05 ug/ml after 24 hrs by RT-PCR relative to DMSO control. It counts as functional.
The nature of experiment [19]: Effect on securin mRNA expression in human CL1-5 cells at 0.05 ug/ml after 24 hrs by RT-PCR relative to DMSO control. It counts as functional.
A short description of experiment [20]: Effect on dynactin mRNA expression in human CL1-5 cells at 0.05 ug/ml after 24 hrs by RT-PCR relative to DMSO control. It counts as functional.
A short description of experiment [21]: Effect on CDK1 mRNA expression in human CL1-5 cells at 0.05 ug/ml after 24 hrs by Affymetrix GeneChip microarray relative to DMSO control.
Experiment [22] can be described thus: Effect on Aurora A mRNA expression in human CL1-5 cells at 0.05 ug/ml after 24 hrs by Affymetrix GeneChip microarray relative to DMSO control.

Each structure is given as a SMILES string. Activity calls are given as the source filed them. No cut-off for these calls is given here. Where only a bound is given, the exact number is not on record here.

`CCCC1=C(OCC(C)C)C(CCC)(CCC)C(=O)/C(=C(O)\C=C\c2ccccc2)C1=O`: the EC50 in experiment [1] amounted to 1.7 µM; in experiment [2], 12.2 µM; in experiment [3], 4.8 µM; in experiment [4], 4.4 µM; in experiment [5], 4.1 µM; in experiment [6], 6.9 µM. Besides, the EC50 in experiment [7] was 8 µM; in [8], 13.4 µM.

For the compound `CCCOC1=C(CCC)C(=O)/C(=C(O)/C=C/c2ccccc2)C(=O)C1(CCC)CCC`, the EC50 in experiment [1] is 1.9 µM; in [2], 8.6 µM; in [3] it was 2.7 µM; in experiment [4] it was 1.6 µM; in [5], 2.4 µM; in experiment [6], 2 µM. Moreover, the results for the EC50 in [7] and in [8] were 2.6 µM and 8.3 µM, respectively.

As for `COC1=C(CC(C)C)C(=O)/C(=C(O)/C=C/c2ccccc2)C(=O)C1(CC(C)C)CC(C)C`, the EC50 in [1] came to 4.4 µM; in experiment [2], 12.4 µM; in [3] it was 7.9 µM; in [4], 3.7 µM; in [5] it was 8.2 µM; in [6], 8 µM. Besides, the EC50 in experiment [7] turned out to be 7.5 µM; in experiment [8], 14.5 µM.

Turning to `CCCC1=C(OC)C(CCC)(CCC)C(=O)/C(=C(O)\C=C\c2ccc(I)cc2)C1=O`, the EC50 in experiment [1] came out at 1.4 µM; in experiment [2], 2.8 µM; in [3], 1.5 µM; in experiment [4] it was 1.8 µM; in experiment [5], 1.4 µM; in experiment [6], 1.8 µM. Also, the EC50 came out at 1.1 µM in experiment [7] and 2.4 µM in experiment [8].

In the case of `COC1=C(CCC(C)C)C(=O)/C(=C(O)/C=C/c2ccccc2)C(=O)C1(CCC(C)C)CCC(C)C`, the EC50 in experiment [1] was found to be 18.4 µM; in [3] it was 17.5 µM; in experiment [4], 25.2 µM; in experiment [5] it was 20.3 µM; in experiment [6], 16.3 µM; in experiment [7], 13 µM. For the same compound, the ED50 result in experiment [2] and in experiment [8] was “inactive” throughout.

As for `COC1=C(CC=C(C)C)C(=O)/C(=C(O)/C=C/c2ccccc2)C(=O)C1(CC=C(C)C)CC=C(C)C` [3,3,5-TRIPRENYLDESMOSDUMOTIN C], the EC50 came out at 10.3 µM in experiment [1]; 12.2 µM in [2]; 13.3 µM in experiment [3]; 8.2 µM in experiment [4]; 8.9 µM in experiment [5]; 13.7 µM in experiment [7]. In experiment [8], the EC50 was determined as 11.2 µM.

On to `COC1=C(C)C(O)=C(C(=O)/C=C/c2ccccc2)C(=O)C1(C)C` [DESMOSDUMOTIN C], for which the EC50 in experiment [1] amounted to 11.2 µM; in experiment [2] it was 35.6 µM; in experiment [3] it was 12.8 µM; in experiment [5], 9.6 µM; in [6], 11.2 µM; in experiment [7], 11.8 µM.

For the compound `CCCC1=C(OC)C(CCC)(CCC)C(=O)/C(=C(O)\C=C\c2ccccc2)C1=O`, the EC50 is 3.6 µM in experiment [1]; 8.2 µM in experiment [2]; 4.6 µM in experiment [3]; 3.4 µM in experiment [5]; 3.7 µM in experiment [6]; 3.5 µM in [7].

Regarding `CCCC1=C(OC)C(CCC)(CCC)C(=O)/C(=C(O)\C=C\c2ccc(Br)cc2)C1=O`, the “fold change (FC)” value in experiment [9], in [12], in [13], in experiment [14], in experiment [15] and in [16] was 2 in each case. The “fold change (FC)” value in [17], in experiment [18], in [19], in experiment [20], in [21] and in [22] was 2 each time. The outcome in experiment [10] was Active. Also, the EC50 worked out at 0.11 µM in [11]; 2 µM in experiment [1]; 4.7 µM in [2]; 1.8 µM in experiment [3]; 1.8 µM in experiment [5]; 1.9 µM in [6]. In addition, in [7], the EC50 was found to be 2.6 µM.

Take `CCCCC1=C(OC)C(CCCC)(CCCC)C(=O)/C(=C(O)\C=C\c2ccccc2)C1=O`: the EC50 worked out at 6.4 µM in [1]; 13 µM in experiment [2]; 7 µM in experiment [3]; 4.4 µM in [4]; 8.6 µM in experiment [5]; 5.9 µM in [6]. Also, the results for the EC50 in [7] and in experiment [8] were 7.8 µM and 23.9 µM, respectively.

With `CCCC1=C(OCCC(C)C)C(CCC)(CCC)C(=O)/C(=C(O)\C=C\c2ccccc2)C1=O`, the EC50 in experiment [1] was found to be 11.3 µM; in [2], 17 µM; in [3], 10.6 µM; in experiment [4], 9.1 µM; in experiment [5], 19.2 µM; in experiment [7], 15.3 µM. Moreover, in experiment [8], the EC50 amounted to 15.5 µM.

On to `CCCCOC1=C(CCC)C(=O)/C(=C(O)/C=C/c2ccccc2)C(=O)C1(CCC)CCC`, for which the EC50 in [1] is 7.1 µM; in experiment [2], 9.6 µM; in experiment [3], 8 µM; in experiment [4], 5.3 µM; in experiment [5], 8.9 µM; in experiment [7], 8.7 µM. The EC50 in experiment [8] came to 8 µM.

In the case of `CC[C@]1(O)C[C@H]2CN(CCc3c([nH]c4ccccc34)[C@@](C(=O)OC)(c3cc4c(cc3OC)N(C=O)[C@H]3[C@@](O)(C(=O)OC)[C@H](OC(C)=O)[C@]5(CC)C=CCN6CC[C@]43[C@@H]65)C2)C1` [VINCRISTINE], the EC50 is 0.0048 µM in experiment [1]; 0.0121 µM in [2]; 0.0024 µM in [3]; 0.0121 µM in [4]; more than 0.1 µM in experiment [5]; 0.0242 µM in experiment [7]. For the same compound, in [8], the EC50 worked out at 0.0029 µM.

As for `CCCC1(CC=C(C)C)C(=O)C(C(=O)/C=C/c2ccccc2)=C(O)C(CCC)(CCC)C1=O` (stereo not drawn), the EC50 in [1] is 7.1 µM; in experiment [2], 8.4 µM; in experiment [3] it was 8.2 µM; in experiment [4], 5.8 µM; in [5], 7.3 µM; in experiment [7], 6.7 µM. Further, the EC50 in experiment [8] was found to be 6.4 µM.

As to `CC(=O)O[C@H]1C(=O)[C@@]2(C)[C@H]([C@H](OC(=O)c3ccccc3)[C@]3(O)C[C@H](OC(=O)[C@H](O)[C@@H](NC(=O)c4ccccc4)c4ccccc4)C(C)=C1C3(C)C)[C@]1(OC(C)=O)CO[C@@H]1C[C@@H]2O` [PACLITAXEL], the EC50 in [1] is 0.00256 µM; in [2], 0.00887 µM; in experiment [3], 0.00287 µM; in experiment [4] it was more than 0.1 µM; in experiment [5], more than 0.1 µM; in experiment [6] it was 0.00209 µM. Also, the EC50 in experiment [7] and in experiment [8] was more than 0.1 µM throughout.

Consider `CCCC1=C(OCC)C(CCC)(CCC)C(=O)/C(=C(O)\C=C\c2ccccc2)C1=O`, for which the EC50 in experiment [1] is 4.6 µM; in experiment [2] it was 12.5 µM; in experiment [3], 6.4 µM; in [4] it was 2.6 µM; in experiment [5], 3.5 µM; in experiment [6], 4.3 µM. The results for the EC50 in [7] and in [8] were 5.6 µM and 11.2 µM, respectively.

As for `CCCOC1=C(CCC)C(=O)/C(=C(O)/C=C/c2ccc(I)cc2)C(=O)C1(CCC)CCC`, the EC50 in experiment [1] came to 8.2 µM; in [2] it was 9.6 µM; in experiment [3], 6.4 µM; in experiment [4], 5.1 µM; in experiment [5], 6.2 µM; in [7] it was 7.8 µM. Moreover, the EC50 in experiment [8] was 7.3 µM.

Source of the values: ChEMBL document CHEMBL1681672, “Antitumor agents 283. Further elaboration of desmosdumotin C analogs as potent antitumor agents: activation of spindle assembly checkpoint as possible mode of action” (2011).
